4 compounds from publication PMC7382256 (Proceedings of the National Academy of Sciences of the …, 2020) can be followed below.

Targets include CSP4 (Caulobacter vibrioides, UniProt A0A0H3CCM2, K168R); CSP15 (Caulobacter vibrioides, UniProt A0A0H3CCM2, K168R/S160A); CSP31 (Caulobacter vibrioides, UniProt A0A0H3CCM2, DEL160/K168R); CSP25 (Caulobacter vibrioides, UniProt A0A0H3CCM2, K168R/K170A); CSP13 (Caulobacter vibrioides, UniProt A0A0H3CCM2, F158A/K168R); CSP16 (Caulobacter vibrioides, UniProt A0A0H3CCM2, A161L/K168R); CSP18 (Caulobacter vibrioides, UniProt A0A0H3CCM2, K168R/Y163A); CSP14 (Caulobacter vibrioides, UniProt A0A0H3CCM2, K168R/N159A); CSP10 (Caulobacter vibrioides, UniProt A0A0H3CCM2, K168R/R155A); H6-MBP-CSP2 (Caulobacter vibrioides, UniProt A0A0H3CCM2, K168R); CSP9 (Caulobacter vibrioides, UniProt A0A0H3CCM2, D154A/K168R); CSP26 (Caulobacter vibrioides, UniProt A0A0H3CCM2, A171L/K168R); CSP6 (Caulobacter vibrioides, UniProt A0A0H3CCM2, K168R); CSP27 (Caulobacter vibrioides, UniProt A0A0H3CCM2, D172A/K168R); CSP30 (Caulobacter vibrioides, UniProt A0A0H3CCM2, DEL159/K168R); CSP21 (Caulobacter vibrioides, UniProt A0A0H3CCM2, K168R/P166A); CSP28 (Caulobacter vibrioides, UniProt A0A0H3CCM2, DEL157/K168R); CSP20 (Caulobacter vibrioides, UniProt A0A0H3CCM2, G165A/K168R); CSP19 (Caulobacter vibrioides, UniProt A0A0H3CCM2, K164A/K168R); CSP2 (Caulobacter vibrioides, UniProt A0A0H3CCM2, K168R); CSP12 (Caulobacter vibrioides, UniProt A0A0H3CCM2, K168R/R157A); CSP11 (Caulobacter vibrioides, UniProt A0A0H3CCM2, K168R/R156A); CSP17 (Caulobacter vibrioides, UniProt A0A0H3CCM2, D162A/K168R); CSP32 (Caulobacter vibrioides, UniProt A0A0H3CCM2, DEL161/K168R); CSP29 (Caulobacter vibrioides, UniProt A0A0H3CCM2, DEL158/K168R); CSP3 (Caulobacter vibrioides, UniProt A0A0H3CCM2, K168R); CSP22 (Caulobacter vibrioides, UniProt A0A0H3CCM2, K168R/R167A); CSP23 (Caulobacter vibrioides, UniProt A0A0H3CCM2, K168A); CSP7 (Caulobacter vibrioides, UniProt A0A0H3CCM2, K168R).

Common to all, as to type: binding
For a further assay, the target named is CSP1 (Caulobacter vibrioides, UniProt A0A0H3CCM2). A digest of the protocol:
(§1)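 Peptide or protein, c-di-GMP and buffer were degassed for 15 min; runs at 15 °C. Format 1: cell held about 10 µM peptide/protein and syringe about 200 µM c-di-GMP, 30 injections at 250-s spacing. Format 2 (reverse): cell held about 20 µM c-di-GMP and syringe about 100 µM peptide/protein, 18 injections at 120-s spacing. Concentrations were set by absorbance at 1-cm path.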

Assay [1] addresses c-di-GMP. The assay can be described thus: Isothermal titration calorimetry. The conditions noted are these: ITC, 50 mM Tris·HCl pH 8.0, 100 mM NaCl, 15 °C; one-site model. A digest of the protocol: as §1
(In general: ITC needs no label: the signal is the heat of the interaction.)

Assay [2] concerns c-di-GMP. Description: Microscale thermophoresis. The conditions noted are these: N-terminally FITC-labeled CSP4. A digest of the protocol:
(§2)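 Binding of nucleotides to an N-terminally FITC-labelled, C-terminally amidated synthetic peptide (≥70% purity, dissolved in ultrapure water, concentration by spectrophotometry). Measured by microscale thermophoresis in standard-treated capillaries with blue-channel fluorescence, 30 s infrared heating at 50% of maximum laser power, then 5 s cooling. Buffer: 50 mM Tris·HCl pH 8.0, 100 mM NaCl, 0.1% polysorbate 20.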

In a further assay the test system is pGpG. Description: Microscale thermophoresis. The following applies: N-terminally FITC-labeled CSP4. A digest of the protocol:
as §2
A general note: MST reads how a fluorescent partner responds to local heating, with and without ligand.

In the next assay the test system is 3′3′-cGAMP. Description: Microscale thermophoresis. The conditions noted are these: N-terminally FITC-labeled CSP4. A digest of the protocol: as §2
In the next assay the test system is 3′3′-c-di-AMP. Description: Microscale thermophoresis. The following applies: N-terminally FITC-labeled CSP4. A digest of the protocol: as §2
A further assay concerns 2′3′-cGAMP. The assay can be described thus: Microscale thermophoresis. The conditions noted are these: N-terminally FITC-labeled CSP4. A digest of the protocol: as §2
In another assay the test system is GMP. The assay can be described thus: Microscale thermophoresis. The following applies: N-terminally FITC-labeled CSP4. The procedure, abridged:
as §2

The test system of a further assay is GTP. The assay can be described thus: Microscale thermophoresis. The following applies: N-terminally FITC-labeled CSP4. A digest of the protocol:
as §2

Sequence of CSP1 (A0A0H3CCM2 140-174): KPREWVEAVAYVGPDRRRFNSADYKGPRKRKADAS
Sequence of CSP3 (A0A0H3CCM2 144-172 K168R): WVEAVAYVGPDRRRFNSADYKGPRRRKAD
Sequence of CSP2 (A0A0H3CCM2 140-174 K168R): as the sequence (A0A0H3CCM2 140-174) above, with K29R counted along it
Sequence of H6-MBP-CSP2 (A0A0H3CCM2 140-174 K168R): as the sequence (A0A0H3CCM2 140-174) above, with K29R counted along it

The term Kd denotes the equilibrium constant for the complex coming apart. Lower therefore signals higher affinity. For `Nc1nc2c(ncn2[C@@H]2O[C@@H]3CO[P@](=O)(O)O[C@H]4[C@@H](O)[C@H](n5cnc6c(=O)[nH]c(N)nc65)O[C@@H]4CO[P@](=O)(O)O[C@H]3[C@H]2O)c(=O)[nH]1` [c-di-GMP, cyclic diguanylate (3'3'-c-di-GMP)], the Kd came out at 177 nM at CSP4; 209 nM at CSP15; 439 nM at CSP31; 273 nM on CSP25; 140 nM on CSP13; 102 nM at CSP16. For the same compound, the Kd at CSP18 is 4370 nM; at CSP14, 221 nM; at CSP10, 1470 nM; at H6-MBP-CSP2 it was 125 nM; on CSP9 it was 1750 nM; on CSP26 it was 251 nM. Also, the equilibrium dissociation constant (Kd) amounted to 1410 nM at CSP6; 108 nM on CSP1; 1720 nM at CSP27; 1250 nM at CSP30; 346 nM on CSP21; 1040 nM at CSP28. The Kd on CSP20 worked out at 7660 nM; on CSP19, 261 nM; on CSP2, 19 nM; on CSP12, 782 nM; on CSP11, 1510 nM; on CSP17, 145 nM. For the same compound, the dissociation constant Kd on CSP32 amounted to 338 nM; on CSP29, 1270 nM; at CSP3, 154 nM; on CSP22, 1830 nM; at CSP23, 4800 nM; on CSP7 it was 1710 nM.
Regarding DRRRFNSADYKGPRRR [CSP8], the “Kd to c-di-GMP” value at c-di-GMP [1] was “No binding”.
As for RRRFNSADYKGPRRR [CSP5], on c-di-GMP [1], the “Kd to c-di-GMP” value was “No binding”.
For the compound Ac-DRRRFNSADYKGPRRRKAD-NH2 [CSP4], in the assay on c-di-GMP [2], the “binding of c-di-GMP (MST)” value is “only c-di-GMP binding to CSP4 was observed”. The “binding of pGpG (MST)” value in the assay on pGpG was “none of the related nucleotides or CDNs was able to bind”. Moreover, the “binding of 3′3′-cGAMP (MST)” value in the assay on 3′3′-cGAMP is “none of the related nucleotides or CDNs was able to bind”. Moreover, the “binding of 3′3′-c-di-AMP (MST)” value in the assay on 3′3′-c-di-AMP was “none of the related nucleotides or CDNs was able to bind”. Moreover, in the assay with 2′3′-cGAMP, the “binding of 2′3′-cGAMP (MST)” value was “none of the related nucleotides or CDNs was able to bind”. Moreover, the “binding of GMP (MST)” value in the assay on GMP was “none of the related nucleotides or CDNs was able to bind”. For the same compound, the “binding of GTP (MST)” value in the assay with GTP is reported as “none of the related nucleotides or CDNs was able to bind”.
